According to ChEMBL document CHEMBL1159064 (J Med Chem, 2010):
Calls of active or inactive are those of the source. The rule behind the calls is not given here.

Assays:
[1] = biological target: D(1A) dopamine receptor (Homo sapiens, UniProt P21728); assay: Displacement of [3H]SCH23390 from dopamine D1 receptor expressed in HEK293 cells by liquid scintillation counting; type: cell-based
Outline: (§1)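 Membranes from stably transfected HEK293 cells (15 μg/tube) expressing D1 (radioligand [3H]SCH23390) or D2 (radioligand [3H]spiperone), 0.7 nM radioligand, compound 1 nM–100 μM, duplicate tubes, 50 min at 30 °C. Buffer 50 mM Tris, 4 mM MgCl2, pH 7.4. Nonspecific binding with 10 μM SCH23390 (D1) or spiperone (D2). GF/B filtration, scintillation counting. Ki by sigmoidal nonlinear regression.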

[2] = biological target: D(2) dopamine receptor (Homo sapiens, UniProt P14416); assay: Displacement of [3H]spiperone from dopamine D2 receptor expressed in HEK293 cells by liquid scintillation counting; type: cell-based; outline: as §1
[3] = biological target: T1, 5-hydroxytryptamine receptor 1A (Homo sapiens, UniProt P08908); assay: Displacement of [3H]8-OH-DPAT from 5HT1A receptor expressed in CHO cells by liquid scintillation counting; type: cell-based
T1 sequence (P08908 whole entry): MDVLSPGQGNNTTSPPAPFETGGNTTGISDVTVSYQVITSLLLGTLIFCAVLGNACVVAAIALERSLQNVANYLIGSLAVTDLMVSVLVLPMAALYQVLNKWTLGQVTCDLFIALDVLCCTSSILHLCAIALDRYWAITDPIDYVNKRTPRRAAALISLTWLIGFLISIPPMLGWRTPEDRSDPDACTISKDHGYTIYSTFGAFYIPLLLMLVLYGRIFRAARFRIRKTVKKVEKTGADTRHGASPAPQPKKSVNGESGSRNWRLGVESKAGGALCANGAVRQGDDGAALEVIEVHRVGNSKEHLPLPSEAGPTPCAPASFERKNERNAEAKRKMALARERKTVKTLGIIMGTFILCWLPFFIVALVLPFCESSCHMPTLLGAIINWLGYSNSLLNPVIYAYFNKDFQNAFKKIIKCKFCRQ
Outline: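 Binding buffer 50 mM Tris, 4 mM MgCl2, pH 7.4. Nonspecific binding defined with 10 μM of a selective 5-HT1A antagonist. GF/B filtration with cold Tris/EDTA wash, scintillation counting. IC50/Ki by sigmoidal nonlinear regression. Mean of 5-6 experiments.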

[4] = biological target: T1, 5-hydroxytryptamine receptor 1A; assay: […] activity at 5HT1A receptor expressed in CHO cells assessed as inhibition of 5-HT-stimulated [35S]GTPgamma binding; type: functional, cell-based
[5] = biological target: T2, 5-hydroxytryptamine receptor 1A (Homo sapiens) (UniProt P08908); assay: Antagonist activity at 5HT1A receptor expressed in CHO cells assessed as inhibition of 5-HT-stimulated [35S]GTPgamma binding relative to control; type: functional, cell-based
T2 sequence (whole entry): T1 sequence (P08908 whole entry)

[6] = biological target: T2, 5-hydroxytryptamine receptor 1A (Homo sapiens); assay: Agonist activity at 5HT1A receptor expressed in CHO cells assessed as stimulation of [35S]GTPgamma binding relative to control; type: functional, cell-based
[7] = biological target: T1, 5-hydroxytryptamine receptor 1A; assay: Agonist activity at 5HT1A receptor expressed in CHO cells assessed as stimulation of [35S]GTPgamma binding; type: functional, cell-based
[8] = tested on: Rattus norvegicus; assay: Anxiolytic effect in Sprague-Dawley rat assessed as increase in time spent at open arm at 3 mg/kg, ip pretreated for 1 hr by elevated plus maze test; type: functional, organism-based; design: dose 3 mg/kg
Outline: (§2)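 Male rats, 250-300 g, given saline or test compound ip (1.0 or 3.0 mg/kg) 1 h before the maze. Two open and two closed arms (40 cm walls), 50 × 10 cm arms, raised 50 cm. Rat placed on centre facing a closed arm and allowed 5 min to explore. Video tracking recorded open-arm entries and time. Mean ± SE, n = 7-9; comparison to the saline group.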

[9] = tested on: Rattus norvegicus; assay: Anxiolytic effect in Sprague-Dawley rat assessed as increase in number of entries at open arm at 1 mg/kg, ip pretreated for 1 hr by elevated plus maze test; type: functional, organism-based; design: dose 1 mg/kg; outline: as §2
[10] = tested on: Rattus norvegicus; assay: Anxiolytic effect in Sprague-Dawley rat assessed as increase in time spent at open arm at 1 mg/kg, ip pretreated for 1 hr by elevated plus maze test; type: functional, organism-based; design: dose 1 mg/kg; outline: as §2
[11] = tested on: Rattus norvegicus; assay: Anxiolytic effect in Sprague-Dawley rat assessed as increase in number of entries at open arm at 3 mg/kg, ip pretreated for 1 hr by elevated plus maze test; type: functional, organism-based; design: dose 3 mg/kg; outline: as §2
[12] = tested on: Rattus norvegicus; assay: Increase in ventral tegmental area dopaminergic neuron firing rate in D2-like receptor antagonist raclopride-pretreated Sprague-Dawley rat at 1 mg/kg, iv in pretreated with 5HT1A receptor antagonist WAY-100635; type: functional, organism-based; design: dose 1 mg/kg
[13] = tested on: Rattus norvegicus; assay: Increase in ventral tegmental area dopaminergic neuron bursting level in D2-like receptor antagonist raclopride-pretreated Sprague-Dawley rat at 1 mg/kg, iv in presence of 5HT1A receptor antagonist WAY-100635 administered post compound dose; type: functional, organism-based; design: dose 1 mg/kg
[14] = tested on: Rattus norvegicus; assay: Increase in ventral tegmental area dopaminergic neuron bursting level in D2-like receptor antagonist raclopride-pretreated Sprague-Dawley rat at 1 mg/kg, iv relative to untreated control; type: functional, organism-based; design: dose 1 mg/kg
[15] = tested on: Rattus norvegicus; assay: Increase in ventral tegmental area dopaminergic neuron bursting level in D2-like receptor antagonist raclopride-pretreated Sprague-Dawley rat at 1 mg/kg, iv in pretreated with 5HT1A receptor antagonist WAY-100635; type: functional, organism-based; design: dose 1 mg/kg
[16] = tested on: Rattus norvegicus; assay: Increase in ventral tegmental area dopaminergic neuron firing rate in D2-like receptor antagonist raclopride-pretreated Sprague-Dawley rat at 1 mg/kg, iv in presence of 5HT1A receptor antagonist WAY-100635 administered post compound dose; type: functional, organism-based; design: dose 1 mg/kg

Chain of D(2) dopamine receptor (P14416 whole entry): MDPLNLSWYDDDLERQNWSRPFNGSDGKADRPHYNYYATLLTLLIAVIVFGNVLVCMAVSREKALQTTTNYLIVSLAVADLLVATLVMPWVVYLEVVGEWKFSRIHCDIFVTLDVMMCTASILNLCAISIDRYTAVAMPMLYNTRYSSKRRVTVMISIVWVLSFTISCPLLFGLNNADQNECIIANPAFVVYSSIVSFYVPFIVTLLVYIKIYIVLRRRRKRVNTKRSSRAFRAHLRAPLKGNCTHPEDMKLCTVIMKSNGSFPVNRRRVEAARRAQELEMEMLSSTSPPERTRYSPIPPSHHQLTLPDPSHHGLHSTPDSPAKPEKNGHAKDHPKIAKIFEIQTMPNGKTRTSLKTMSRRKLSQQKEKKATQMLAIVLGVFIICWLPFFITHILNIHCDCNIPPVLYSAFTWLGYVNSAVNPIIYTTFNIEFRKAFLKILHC
Chain of D(1A) dopamine receptor (P21728 whole entry): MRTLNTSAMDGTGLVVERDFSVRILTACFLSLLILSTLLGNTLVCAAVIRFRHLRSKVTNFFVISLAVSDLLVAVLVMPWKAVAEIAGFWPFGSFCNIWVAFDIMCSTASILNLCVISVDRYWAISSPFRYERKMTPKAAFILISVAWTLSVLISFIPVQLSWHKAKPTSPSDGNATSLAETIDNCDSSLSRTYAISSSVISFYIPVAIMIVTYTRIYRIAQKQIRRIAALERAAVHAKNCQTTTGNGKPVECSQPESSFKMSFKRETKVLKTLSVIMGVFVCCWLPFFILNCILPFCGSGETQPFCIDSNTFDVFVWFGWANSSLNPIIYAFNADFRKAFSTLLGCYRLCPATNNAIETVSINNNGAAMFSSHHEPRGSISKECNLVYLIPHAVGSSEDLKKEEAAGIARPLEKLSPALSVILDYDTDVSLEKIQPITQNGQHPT

## C=C(C)Cc1ccc2c(c1O)-c1cccc3c1[C@@H](C2)N(CCC)CC3
[1]
  Ki: > 10000 nM
[2]
  Ki: > 10000 nM
[3]; cho
  Ki: Not Active

## COc1cc2c3c(c1)-c1c(O)cccc1C[C@H]3N(C)CC2
[1]
  Ki: 46 nM
[2]
  Ki: 235 nM
[3]; read-out: Ki
  Ki: 258 nM

## CCCN1CCc2cccc3c2[C@H]1Cc1cccc(O)c1-3
[1]
  Ki: > 10000 nM
[3]; read-out: Ki
  Ki: 45 nM

## CCCN1CCc2cccc3c2[C@H]1Cc1cccc(OCC=C(C)C)c1-3
[1]
  Ki: > 10000 nM
[2]
  Ki: > 10000 nM
[3]; read-out: Ki
  Ki: 149 nM

## C/C=C/COc1cccc2c1-c1cccc3c1[C@@H](C2)N(CCC)CC3
[3]; read-out: Ki
  Ki: 11 nM

## NCCc1c[nH]c2ccc(O)cc12 [SEROTONIN]
[4]; cho
  IC50: Not Active
[5]
  Imax: inactive

## C=CC(C)c1ccc2c(c1O)-c1cccc3c1[C@@H](C2)N(CCC)CC3 (mixture of isomers)
[3]; read-out: Ki
  Ki: > 10000 nM

## C=CCOc1cccc2c1-c1cc(OC)cc3c1[C@@H](C2)N(C)CC3
[1]
  Ki: > 10000 nM
[2]
  Ki: > 10000 nM
[3]; read-out: Ki
  Ki: 66 nM

## C=CCOc1cccc2c1-c1cccc3c1[C@@H](C2)N(CCC)CC3
[1]
  Ki: > 10000 nM
[2]
  Ki: > 10000 nM
[3]; read-out: Ki
  Ki: 279 nM

## C=CCOc1cccc2c1-c1cccc3c1[C@@H](C2)N(C)CC3
[4]; read-out: IC50
  IC50: 323 nM
[1]
  Ki: > 10000 nM
[6]
  Emax: 61%
[7]; read-out: EC50
  EC50: 56 nM
[5]
  Imax: 100%
[2]
  Ki: > 10000 nM
[3]; read-out: Ki
  Ki: 12 nM

## C#CCOc1cccc2c1-c1cccc3c1[C@@H](C2)N(C)CC3
[1]
  Ki: > 10000 nM
[6]
  Emax: 73%
[7]; read-out: EC50
  EC50: 180 nM
[2]
  Ki: > 10000 nM
[3]; read-out: Ki
  Ki: 14 nM

## CCCN1CCc2cccc3c2[C@H]1Cc1c(CC=C(C)C)ccc(O)c1-3
[1]
  Ki: > 10000 nM
[2]
  Ki: > 10000 nM
[3]; cho
  Ki: Not Active

## C=C(C)COc1cccc2c1-c1cccc3c1[C@@H](C2)N(CCC)CC3
[1]
  Ki: > 10000 nM
[2]
  Ki: > 10000 nM
[3]; read-out: Ki
  Ki: 373 nM

## C=CCc1ccc2c(c1O)-c1cccc3c1[C@@H](C2)N(C)CC3
[1]
  Ki: > 10000 nM
[2]
  Ki: > 10000 nM
[3]; read-out: Ki
  Ki: 135 nM

## CC1Cc2ccc3c(c2O1)-c1cc(O)cc2c1[C@@H](C3)N(C)CC2 (mixture of isomers)
[3]; read-out: Ki
  Ki: 12 nM

## CCCN1CCc2cccc3c2[C@H]1Cc1ccc2c(C)c(C)oc2c1-3
[1]
  Ki: > 10000 nM
[2]
  Ki: > 10000 nM
[3]; read-out: Ki
  Ki: 510 nM

## Cc1cc2ccc3c(c2o1)-c1cccc2c1[C@@H](C3)N(C)CC2
[1]
  Ki: > 10000 nM
[2]
  Ki: > 10000 nM
[3]; read-out: Ki
  Ki: 29 nM

## C=CCc1ccc2c(c1O)-c1cccc3c1[C@@H](C2)N(CCC)CC3
[1]
  Ki: > 10000 nM
[2]
  Ki: > 10000 nM
[3]; read-out: Ki
  Ki: 793 nM

## CC#CCOc1cccc2c1-c1cccc3c1[C@@H](C2)N(CCC)CC3
[1]
  Ki: > 10000 nM
[2]
  Ki: > 10000 nM
[3]; read-out: Ki
  Ki: 125 nM

## C=CC(C)Oc1cccc2c1-c1cccc3c1[C@@H](C2)N(CCC)CC3 (mixture of isomers)
[3]; read-out: Ki
  Ki: > 10000 nM

## CN1CCc2cccc3c2[C@H]1Cc1cccc(O)c1-3
[1]
  Ki: 61 nM
[2]
  Ki: 208 nM
[3]; read-out: Ki
  Ki: 49 nM

## CCCN1CCc2cccc3c2[C@H]1Cc1ccc2c(c1-3)OC(C)C2C (mixture of isomers)
[3]; read-out: Ki
  Ki: 90 nM

## C=CC(C)c1ccc(O)c2c1C[C@@H]1c3c(cccc3-2)CCN1CCC (mixture of isomers)
[3]; read-out: Ki
  Ki: 626 nM

## C#CCOc1cccc2c1-c1cccc3c1[C@@H](C2)N(CCC)CC3
[1]
  Ki: > 10000 nM
[2]
  Ki: > 10000 nM
[3]; read-out: Ki
  Ki: 55 nM

## CC1Cc2ccc3c(c2O1)-c1cccc2c1[C@@H](C3)N(C)CC2 (mixture of isomers)
[4]; read-out: IC50
  IC50: 323 nM
[1]
  Ki: > 10000 nM
[6]
  Emax: inactive
[7]; cho
  EC50: Not Active
[5]
  Imax: 100%
[2]
  Ki: > 10000 nM
[3]; read-out: Ki
  Ki: 6.7 nM

## CCCN1CCc2cccc3c2[C@H]1Cc1ccc2c(c1-3)OC(C)C2 (mixture of isomers)
[3]; read-out: Ki
  Ki: 340 nM

## C=CCc1ccc2c(c1O)-c1cc(OC)cc3c1[C@@H](C2)N(C)CC3
[1]
  Ki: > 10000 nM
[2]
  Ki: > 10000 nM
[3]; read-out: Ki
  Ki: 144 nM

## C[C@H]1Cc2ccc3c(c2O1)-c1cccc2c1[C@@H](C3)N(C)CC2 (relative stereo)
[4]; read-out: IC50
  IC50: 18 nM
[8]
  Activity: inactive
[1]
  Ki: > 10000 nM
[9]
  Activity: inactive
[6]
  Emax: inactive
[10]
  Activity: inactive
[7]; cho
  EC50: Not Active
[5]
  Imax: 100%
[2]
  Ki: > 10000 nM
[11]
  Activity: inactive
[3]; read-out: Ki
  Ki: 45.3 nM

## CCCN1CCc2cccc3c2[C@H]1Cc1ccc2c(c1-3)OC(C)(C)C2
[1]
  Ki: > 10000 nM
[2]
  Ki: > 10000 nM
[3]; read-out: Ki
  Ki: 630 nM

## C[C@@H]1Cc2ccc3c(c2O1)-c1cccc2c1[C@@H](C3)N(C)CC2 (relative stereo)
[4]; cho
  IC50: Not Active
[8]
  Activity: Active
[1]
  Ki: > 10000 nM
[12]
  Activity: inactive
[13]
  Activity: inactive
[14]
  Activity: Active
[6]
  Emax: 127%
[7]; read-out: EC50
  EC50: 86 nM
[15]
  Activity: inactive
[5]
  Imax: inactive
[16]
  Activity: inactive
[2]
  Ki: > 10000 nM
[11]
  Activity: Active
[3]; read-out: Ki
  Ki: 3.1 nM

## CCCN1CCc2cccc3c2[C@H]1Cc1ccc2cc(C)oc2c1-3
[1]
  Ki: > 10000 nM
[2]
  Ki: > 10000 nM
[3]; read-out: Ki
  Ki: 320 nM
